# Measurements from different studies.
# Each line is one published result; the experiments were not run side by side.
# Target: cAMP-dependent protein kinase catalytic subunit PRKX (PRKX, Homo sapiens, UniProt P51817)
# Sequence (P51817 1-358, as in one of the studies): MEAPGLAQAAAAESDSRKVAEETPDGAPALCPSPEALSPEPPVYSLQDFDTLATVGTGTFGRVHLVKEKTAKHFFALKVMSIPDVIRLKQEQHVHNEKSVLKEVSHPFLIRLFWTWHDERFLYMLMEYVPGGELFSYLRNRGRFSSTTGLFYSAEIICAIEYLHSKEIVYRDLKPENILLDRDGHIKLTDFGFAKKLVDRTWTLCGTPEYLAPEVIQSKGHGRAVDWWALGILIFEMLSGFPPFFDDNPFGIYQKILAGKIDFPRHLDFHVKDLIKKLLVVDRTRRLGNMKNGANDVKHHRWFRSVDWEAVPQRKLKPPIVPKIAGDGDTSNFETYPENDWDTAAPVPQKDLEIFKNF
SMILES,effect on,mode,technique,tested at,measurement,result
CCN(CC)c1ccc(C2=NNC(=O)CC2C)cc1[N+](=O)[O-] (centres unmarked),enzyme activity,inhibitor,,10 µM,remaining activity,91%
CNCc1ccccc1-c1csc([C@@H](C)Nc2nc(C)nc3cc(OC)c(OC)cc23)c1,cell-free assay,,competition with immobilised ligand,1 µM,remaining binding,67%
N#CCCc1ccc2c(c1)-c1[nH]c3ccc([N+](=O)[O-])cc3c1CC(=O)N2,cell-free assay,,,0.5 µM,remaining signal,78.4%
CCN(CC)CCNC(=O)c1c(C)[nH]c(/C=C2\C(=O)Nc3ccc(F)cc32)c1C,enzyme activity,inhibitor,,0.3 µM,inhibition,1%
Cn1cnc(Br)c1C1=CN(c2ncnc3[nH]cnc23)CCS1,enzyme activity,inhibitor,radiometric,50 nM,inhibition,17.6%
Cc1ccc(C(=O)NCc2ccsc2)cc1C#Cc1cn(C(C)C)c2ncnc(N)c12,enzyme activity,inhibitor,,1 µM,activity vs control,110%
CNC(=O)c1ccc(Nc2ncc(C(F)(F)F)c(NCc3nccnc3N(C)S(C)(=O)=O)n2)cc1,cell-free assay,,competition with immobilised ligand,0.1 µM,remaining binding,95%
Cc1sc(C(=O)NC2COC2)cc1-n1cc(NC(=O)Nc2c(F)cccc2Cl)cn1,enzyme activity,inhibitor,,10 µM,remaining activity,87.5%
Cc1ccc(NC(=O)c2ccc(CN3CCN(C)CC3)cc2)cc1Nc1nc(-c2cccnc2)cs1,cell-free assay,,,0.5 µM,remaining signal,99.5%
CCCOc1ccc(OC)c(F)c1C(=O)c1ccc(C(=O)N[C@@H]2CNC[C@H]2NC(=O)c2ccc3[nH]ncc3c2)cc1,enzyme activity,inhibitor,,50 nM,remaining activity,16%
CCS(=O)(=O)c1cc2cc(C[C@@](O)(CC(C)(C)c3ccc(F)cc3C(N)=O)C(F)(F)F)[nH]c2cn1,cell-free assay,,competition with immobilised ligand,1 µM,remaining binding,77%
Nc1ncnc2occ(-c3ccc(NC(=O)Nc4cc(C(F)(F)F)ccc4F)cc3)c12,cell-free assay,inhibitor,,20 µM,remaining signal,74%
CC1=C(C#N)C(c2ccc3c(c2)c(NC(=O)c2ccccc2C)nn3C)C(C#N)=C(C)N1,cell-free assay,,competition with immobilised ligand,1 µM,remaining binding,76%
Cc1ccc(Nc2nccc(N(C)c3ccc4c(C)n(C)nc4c3)n2)cc1S(N)(=O)=O,enzyme activity,inhibitor,,0.3 µM,inhibition,61%
CN(C(=O)c1ccccc1)c1cc(N(C)c2ccc3c(c2)CCc2ccc(C(=O)NCCN4CCOCC4)cc2C3=O)ccc1F,cell-free assay,,competition with immobilised ligand,1 µM,remaining binding,93%
CC/C(=N\NC(=O)NCc1cccc(O)c1)c1ccc(O)c(C)c1O,enzyme activity,inhibitor,,0.1 µM,inhibition,81.9%
CNC(=O)c1cc(Oc2ccc(NC(=O)Nc3ccc(Cl)c(C(F)(F)F)c3)cc2)ccn1,enzyme activity,inhibitor,,10 µM,inhibition,48%
CC(C)(C)c1nc2c(s1)c1nc(N)ncc1c1ccc(NS(=O)(=O)c3c(F)cccc3F)c(F)c12,enzyme activity,inhibitor,radiometric,1 µM,remaining activity,82%
Cc1cc(NC(=O)c2cccc(S(F)(F)(F)(F)F)c2)cc(-n2ccn3nc(-c4cccnc4)cc23)c1,cell-free assay,,competition with immobilised ligand,1 µM,remaining binding,100%
COc1cc(Cl)c(C(=O)N[C@@H](CN[C@H]2CC[C@@H](N)CC2)Cc2ccc(C#N)cc2)cc1-c1ccc(CN[C@H](C)c2ccc(C)cc2)o1,enzyme activity,inhibitor,,1 µM,remaining activity,97%
Cc1ccc(C(=O)Nc2ccc(CN3CCN(C)CC3)c(C(F)(F)F)c2)cc1C#Cc1cnc2cccnn12,enzyme activity,,,23.5 nM,remaining activity,77%
COc1cc2ncnc(Nc3ccc(Oc4ccccc4)c(C)c3C)c2cc1OC,enzyme activity,inhibitor,,1 µM,inhibition,-12%
C[C@@H](c1cccc(C#N)c1)n1cc(Cl)cc(C(N)=O)c1=N,cell-free assay,,competition with immobilised ligand,1 µM,remaining binding,100%
CC(C)(O)[C@H]1CC[C@H](Nc2ccc3ncc(-c4cccc(C(F)(F)F)c4)n3n2)CC1,enzyme activity,inhibitor,,1 µM,remaining activity,103%
CO[C@@H](C)c1c(Nc2ccc([C@@H](N(C)C(=O)C3CCS(=O)(=O)CC3)C(F)(F)F)cc2)cnc2cc(Cl)nn12,cell-free assay,,competition with immobilised ligand,1 µM,remaining binding,84%
O=C1Nc2ccc(Cl)cc2C1=Cc1cc(Cl)c(O)c(Cl)c1,cell-free assay,,,0.5 µM,remaining signal,92.1%
